This note sets out measurements from ChEMBL document CHEMBL4706523, “Targeting topoisomerase II with trypthantrin derivatives: Discovery of 7-((2-(dimethylamino)ethyl)amino)indolo[2,1-b]quinazoline-6,12-dione as an antiproliferative agent and to treat cancer” (Eur J Med Chem, 2020).

In brackets after ≈: the same amount, converted by molar mass. Activity calls are given as the source filed them. The rule behind the calls is not given here.

In series [1] the target is T1, DNA topoisomerase 2-alpha (Homo sapiens, UniProt P11388). As to the kind of experiment: Inhibition of human DNA topoisomerase 2alpha assessed as suppression of decatenation using catenated kinetoplast DNA as substrate up to 250 uM measured after 30 mins by SYBR safe DNA staining based staining-based agarose gel electrophoresis method. Conditions: dose microM <=250, time 30.0 min. The procedure, abridged:
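Human topoII α decatenation kit reaction, with compound or DMSO vehicle at 5% DMSO final. Incubated 30 min at 37°C, products resolved on 1% agarose with SYBR safe stain. IC50 from four-parameter nonlinear regression, mean ± SD of two independent assays. Tested up to 250 μM.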

The target in series [2] is T1, DNA topoisomerase 2-alpha. Kind of series: Inhibition of human DNA topoisomerase 2alpha assessed as suppression of decatenation using catenated kinetoplast DNA as substrate measured after 30 mins by SYBR safe DNA staining based staining-based agarose gel electrophoresis method. The procedure, abridged: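 Human topoII α decatenation kit reaction, with compound or DMSO vehicle at 5% DMSO final. Incubated 30 min at 37°C, products resolved on 1% agarose with SYBR safe stain. IC50 from four-parameter nonlinear regression, mean ± SD of two independent assays.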

Series [3] addresses T1, DNA topoisomerase 2-alpha. As to the kind of experiment: Potency index, ratio of etoposide IC50 to test compound IC50 for inhibition of human DNA topoisomerase 2alpha.
Series [4] concerns Jurkat. As to the kind of experiment: Antiproliferative activity against human Jurkat cells assessed as reduction in cell viability after 72 hrs by eosin exclusion dye based light microscopic method. The format is functional. The procedure, abridged: (§1)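 Suspension leukaemia lines grown in RPMI with 4.5 g/L glucose, 2 mM glutamine, penicillin/streptomycin and 10% heat-inactivated FBS (HL-60 in 20% FBS). Seeded at 0.25x10⁶ cells/mL (Jurkat, CCRF-CEM, CEM/C2) or 0.125x10⁶ cells/mL (HL-60). Treated 72h at 0–64 μM, 37°C, 5% CO₂. Viable cells counted by eosin exclusion in a Bürker chamber, normalised to untreated cells. IC50 from non-linear regression, at least triplicate.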

In series [5] the test system is CCRF-CEM. Kind of series: Antiproliferative activity against human CCRF-CEM cells assessed as reduction in cell viability after 72 hrs by eosin exclusion dye based light microscopic method. The format is functional. Conditions: for IC50: 72 h; for GI50: time 72 hrs. The essentials:
as §1

Series [6] relates to CEM/C2. Kind of series: Antiproliferative activity against human CEM/C2 cells assessed as reduction in cell viability after 72 hrs by eosin exclusion dye based light microscopic method. The format is functional. The essentials:
as §1

Series [7] concerns HL-60. Kind of series: Antiproliferative activity against human HL-60 cells assessed as reduction in cell viability after 72 hrs by eosin exclusion dye based light microscopic method. The format is functional. The essentials:
as §1

For series [8], the species on record is Homo sapiens. As to the kind of experiment: Selectivity ratio of IC50 for antiproliferative activity against human CCRF-CEM cells to IC50 for antiproliferative activity against human Jurkat cells. The series is classed as cell-based.
Series [9] is filed under the species Homo sapiens. As to the kind of experiment: Selectivity ratio of IC50 for antiproliferative activity against human CCRF-CEM cells to IC50 for antiproliferative activity against human MCF7 cells. The format is cell-based.
The species named for series [10] is Homo sapiens. As to the kind of experiment: Selectivity ratio of IC50 for antiproliferative activity against human CEM/C2 cells to IC50 for antiproliferative activity against human Jurkat cells. The series is classed as cell-based.
For series [11], the species on record is Homo sapiens. As to the kind of experiment: Selectivity ratio of IC50 for antiproliferative activity against human CEM/C2 cells to IC50 for antiproliferative activity against human MCF7 cells. The format is cell-based.
The species named for series [12] is Homo sapiens. As to the kind of experiment: Selectivity ratio of IC50 for antiproliferative activity against human HL-60 cells to IC50 for antiproliferative activity against human Jurkat cells. The series is classed as cell-based.
The species named for series [13] is Homo sapiens. Kind of series: Selectivity ratio of IC50 for antiproliferative activity against human HL-60 cells to IC50 for antiproliferative activity against human MCF7 cells. The series is classed as cell-based.
Series [14] is filed under the species Homo sapiens. Kind of series: Selectivity ratio of IC50 for antiproliferative activity against human HT-29 cells to IC50 for antiproliferative activity against human Jurkat cells. The series is classed as cell-based.
For series [15], the species on record is Homo sapiens. As to the kind of experiment: Selectivity ratio of IC50 for antiproliferative activity against human HT-29 cells to IC50 for antiproliferative activity against human MCF7 cells. The format is cell-based.
The species entered for series [16] is Homo sapiens. As to the kind of experiment: Selectivity ratio of IC50 for antiproliferative activity against human DLD-1 cells to IC50 for antiproliferative activity against human Jurkat cells. The series is classed as cell-based.
The species entered for series [17] is Homo sapiens. Kind of series: Selectivity ratio of IC50 for antiproliferative activity against human DLD-1 cells to IC50 for antiproliferative activity against human MCF7 cells. The series is classed as cell-based.
The test system of series [18] is CCRF-CEM. Kind of series: Potency index, ratio of tryp-tanthrin IC50 to test compound IC50 for antiproliferative activity against human CCRF-CEM cells. The series is classed as functional.
The test system of series [19] is CCRF-CEM. As to the kind of experiment: Induction of cell cycle arrest in human CCRF-CEM cells assessed as increase in accumulation at G2/M phase for 24 hrs by flow cytometric analysis. The series is classed as functional, cell-based. As to conditions: dose 8.0 µM. The procedure, abridged: (§2)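 CCRF-CEM seeded at 0.25x10⁶ cells/mL and treated 24h. Cells were fixed/permeabilised in 70% ethanol for at least 1h, then stained with PI 10 μg/mL plus RNase A 100 μg/mL for 20 min at room temperature in the dark. DNA content was read by flow cytometry, with at least 10000 events, to give subG0, G0-G1, S and G2-M fractions.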
(In flow cytometry, cells or beads pass a laser one at a time.)

Series [20] concerns CCRF-CEM. Kind of series: Induction of cell cycle arrest in human CCRF-CEM cells assessed as decrease in accumulation at G0-G1 phase for 24 hrs by flow cytometric analysis. The series is classed as functional, cell-based. As to conditions: dose 8.0 µM. The procedure, abridged: as §2
Series [21] concerns CCRF-CEM. Kind of series: Induction of cell cycle arrest in human CCRF-CEM cells assessed as accumulation at G2/M phase at 8 uM for 24 hrs by flow cytometric analysis (reference value: 27%). The format is functional. The procedure, abridged: as §2
Series [22] has as its system CCRF-CEM. Kind of series: Induction of cell death in human CCRF-CEM cells assessed as increase in fragmented DNA at 4 to 8 uM after 24 hrs followed by compound wash out further incubated for 24 hrs by flow cytometric analysis. The format is functional, cell-based. Conditions: dose 4-8 µM. The essentials:
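Recovery design: CCRF-CEM were treated 24h, then medium was removed by centrifugation, cells were PBS-washed and cultured a further 24h in drug-free complete medium. Cells were then fixed in 70% ethanol and stained with PI 10 μg/mL plus RNase A 100 μg/mL. Flow cytometry scored subG0 cells, those with fragmented DNA, from at least 10000 events.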

Series [23] deals with CCRF-CEM. Kind of series: Induction of G2/M cell cycle arrest in human CCRF-CEM cells assessed as increase in cyclin B1 expression at 8 uM by flow cytometric analysis. Conditions: time 6-24 hrs, TDE = time-dependent effect. The series is classed as functional, cell-based. The essentials: (§3)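 CCRF-CEM exposed to 8 μM for 6, 9, 16 and 24 h. 1×10⁶ cells were fixed in 2% paraformaldehyde, permeabilised in 90% methanol, and stained 30 min with anti-cyclin A or anti-cyclin B1 (1:50), then with secondary (1:200), then PI/RNase A. Flow cytometric MFI was taken in PI-gated G2-M cells and normalised to untreated G2-M cells.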

Series [24] concerns CCRF-CEM. Kind of series: Induction of G2/M cell cycle arrest in human CCRF-CEM cells assessed as increase in cyclin A expression at 8 uM after 6 to 24 hrs by flow cytometric analysis. The format is functional, cell-based. Conditions: time 6-24 hrs. The procedure, abridged:
as §3

Series [25] concerns CCRF-CEM. As to the kind of experiment: Inhibition of DNA topoisomerase 2 in human CCRF-CEM cells assessed as increase in gamma-H2Ax expression at 8 uM after 1 to 16 hrs by flow cytometric analysis. Conditions: time 1-16 hrs. The format is cell-based. The essentials:
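CCRF-CEM exposed to 8 μM for 1, 2, 3, 5 and 16 h. Cells were fixed in 2% paraformaldehyde, permeabilised in 90% methanol, and stained with anti-γ-H2AX (1:40) then secondary (1:200), with PI/RNase A counterstain. γ-H2AX immunofluorescence was read by flow cytometry per cell-cycle phase and expressed as delta γ-H2AX.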

Series [26] in a line: Solubility of compound in water. The format is physicochemical. The essentials:
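Samples were stirred for 24 h at 25°C, centrifuged, and supernatants filtered through 0.45 μm PTFE and diluted. Concentration was taken from UV absorbance against a four-point calibration line in PBS with 2% DMSO, and reported as μg/mL.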

Series [27] concerns HT-29. Kind of series: Antiproliferative activity against human HT29 cells assessed as reduction in cell viability after 72 hrs by 4-methylumbelliferyl heptanoate (MUH) fluorescence assay.
The subject of series [28] is MCF7. Kind of series: Antiproliferative activity against human MCF7 cells assessed as reduction in cell viability after 72 hrs by 4-methylumbelliferyl heptanoate (MUH) fluorescence assay.
The subject of series [29] is DLD-1. Kind of series: Antiproliferative activity against human DLD-1 cells assessed as reduction in cell viability after 72 hrs by 4-methylumbelliferyl heptanoate (MUH) fluorescence assay.
Series [30] deals with CCRF-CEM. Kind of series: Antiproliferative activity against human CCRF-CEM cells assessed as reduction in cell viability at 4 uM after 24 hrs by eosin exclusion dye based light microscopic method.
In series [31] the target is T1, DNA topoisomerase 2-alpha. Kind of series: Poison activity at human DNA topoisomerase 2 alpha assessed as stabilization of cleavage complex using PBR322 as substrate incubated for 15 mins by ethidium bromide staining based agarose gel electrophoresis method.

T1 sequence (P11388 whole entry): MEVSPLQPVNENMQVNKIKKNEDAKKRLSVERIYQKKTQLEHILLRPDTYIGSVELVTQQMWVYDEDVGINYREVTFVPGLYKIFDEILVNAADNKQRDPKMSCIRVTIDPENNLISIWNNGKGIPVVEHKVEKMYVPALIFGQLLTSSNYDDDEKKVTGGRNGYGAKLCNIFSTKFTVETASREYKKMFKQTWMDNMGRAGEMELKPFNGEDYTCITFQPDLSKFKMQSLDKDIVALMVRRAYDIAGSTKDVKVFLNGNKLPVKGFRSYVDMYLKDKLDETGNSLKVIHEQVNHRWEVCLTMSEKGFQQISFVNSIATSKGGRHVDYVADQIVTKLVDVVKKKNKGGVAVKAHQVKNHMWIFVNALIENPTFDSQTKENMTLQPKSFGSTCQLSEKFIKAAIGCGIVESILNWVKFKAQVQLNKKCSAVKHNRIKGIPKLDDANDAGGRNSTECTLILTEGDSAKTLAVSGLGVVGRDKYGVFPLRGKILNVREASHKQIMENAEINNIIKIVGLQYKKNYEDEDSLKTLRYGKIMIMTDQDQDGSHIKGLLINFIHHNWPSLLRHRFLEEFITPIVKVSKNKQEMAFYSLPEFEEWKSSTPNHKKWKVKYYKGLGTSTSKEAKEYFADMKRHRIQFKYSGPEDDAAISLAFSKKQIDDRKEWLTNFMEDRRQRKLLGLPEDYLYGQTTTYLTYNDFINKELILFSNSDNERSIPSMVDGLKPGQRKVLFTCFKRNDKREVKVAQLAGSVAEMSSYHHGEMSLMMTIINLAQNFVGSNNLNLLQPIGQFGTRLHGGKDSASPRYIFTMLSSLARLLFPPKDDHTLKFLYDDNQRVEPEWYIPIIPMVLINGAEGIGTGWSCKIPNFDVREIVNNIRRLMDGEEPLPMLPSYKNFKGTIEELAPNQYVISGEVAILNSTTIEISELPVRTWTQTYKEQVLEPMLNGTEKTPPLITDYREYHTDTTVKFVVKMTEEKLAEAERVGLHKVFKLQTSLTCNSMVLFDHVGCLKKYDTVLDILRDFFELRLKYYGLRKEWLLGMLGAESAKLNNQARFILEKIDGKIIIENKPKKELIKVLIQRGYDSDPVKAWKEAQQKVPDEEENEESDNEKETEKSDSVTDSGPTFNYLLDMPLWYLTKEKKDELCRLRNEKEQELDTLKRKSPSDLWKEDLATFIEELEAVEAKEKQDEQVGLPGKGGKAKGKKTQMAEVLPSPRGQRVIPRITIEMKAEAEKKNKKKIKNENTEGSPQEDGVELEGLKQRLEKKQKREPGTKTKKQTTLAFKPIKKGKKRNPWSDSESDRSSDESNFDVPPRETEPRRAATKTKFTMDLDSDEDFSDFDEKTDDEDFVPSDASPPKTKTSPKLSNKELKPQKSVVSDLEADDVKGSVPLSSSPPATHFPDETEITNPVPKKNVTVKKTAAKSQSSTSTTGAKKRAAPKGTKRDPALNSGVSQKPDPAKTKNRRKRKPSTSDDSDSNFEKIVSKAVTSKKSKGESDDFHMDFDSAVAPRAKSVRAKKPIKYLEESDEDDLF

With `O=C1c2ccc(N3CCCCC3)cc2-n2c1nc1ccccc1c2=O`, the inhibition entry in [1] was “inactive”.

In the case of `O=C1c2c(NCCO)cccc2-n2c1nc1ccccc1c2=O`, the inhibition entry in [1] is “inactive”.

Consider `O=C1c2ccc(N3CCOCC3)cc2-n2c1nc1ccccc1c2=O`, for which the inhibition entry in series [1] is “inactive”.

For `CCN(CC)c1cccc2c1C(=O)c1nc3ccccc3c(=O)n1-2`, the inhibition entry in [1] is “inactive”.

One may read the IC50 as the midpoint of a concentration-inhibition curve. By GI50 is commonly meant the concentration that inhibits growth by half. As usually defined, the solubility is how much of the substance goes into solution per volume. For `CN(C)CCNc1cccc2c1C(=O)c1nc3ccccc3c(=O)n1-2`, the IC50 in series [2] was 26.6 µM; in [4], 18.2 µM; in series [5], 8.26 µM; in series [6] (CEM/C2, 72 h) it was 9.16 µM; in [7] (HL-60, 72 h) it was 11.5 µM; in series [27] (HT-29, 72 h) it was 9.4 µM. Further, the IC50 in series [28] (MCF7, 72 h) was found to be 30.5 µM; in [29] (DLD-1, 72 h), 7.13 µM. Further, the Ratio IC50 in [3] stood at 2.5; in series [8], 2; in series [9], 3; in series [10], 2; in [11], 3; in [12], 2. Besides, the Ratio IC50 in [13] was 3; in series [14] it was 2; in series [15], 3; in series [16], 2; in [17], 3; in series [18], 5. Moreover, the Activity result in series [4], in [5], in series [6], in series [7], in [19] and in series [20] was “Dose-dependent effect” throughout. For the same compound, the Activity was 78% in series [21]; “Tde” in series [23]; “Dose-dependent effect” in series [27]; “Dose-dependent effect” in [28]; “Dose-dependent effect” in [29]. The GI50 in series [5] amounted to 1.36 µM. Besides, the result in [22] and in series [30] was Active. Also, the result in series [24] and in [31] was inactive. For the same compound, in series [25], the inhibition entry was “Active”. Besides, the solubility in [26] (water, read-out: solubility) was found to be 996 µM (≈ 333 µg/mL).

In the case of `O=C1c2c(N3CCOCC3)cccc2-n2c1nc1ccccc1c2=O`, the inhibition entry in series [1] is “inactive”.

On to `O=C1c2ccccc2-n2c1nc1ccccc1c2=O` [TRYPTANTHRIN], for which the inhibition result in [1] is “inactive”. Further, in series [5], the IC50 turned out to be 44.4 µM and the GI50 is 14.5 µM. The compound also returned a solubility in series [26] (buffer) of 91.02 µM (≈ 22.6 µg/mL).

As to `CN1CCN(c2ccc3c(c2)-n2c(nc4ccccc4c2=O)C3=O)CC1`, the IC50 in [2] worked out at 138 µM.

As for `CN1CCN(c2cccc3c2C(=O)c2nc4ccccc4c(=O)n2-3)CC1`, the IC50 in [2] is 114 µM.

As for `O=C1c2c(N3CCCCC3)cccc2-n2c1nc1ccccc1c2=O`, the inhibition entry in series [1] is “inactive”.

Consider `CCN(CC)c1ccc2c(c1)-n1c(nc3ccccc3c1=O)C2=O`, for which the inhibition result in [1] is “inactive”.
